Assay outcomes as filed in PubChem BioAssay.
LEDGF integ inh: blocks HIV-1 LEDGF/p75-dependent DNA integration. TR-FRET IN-LEDGF/p75 DNA integration, Eu/Cy5. inhibition, % at 3.7 µM. 370,000 tested, 0.64% active. AID 743269;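 active = inhibition above the screen-wide mean plus 3 SD, cut at about 13% in these data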;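 note: signal is the Cy5 over europium emission ratio at 671 and 618 nm; 0% = plate median of compound wells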
MBD2 DNA inh: blocks human MBD2 binding to methylated DNA. Q9UBB5. TR-FRET, MBD2 binding to methylated oligonucleotide. inhibition, % at 4.4 µM. 370,000 tested, 0.31% active. AID 686964; in the data active = inhibition above about 13%
PRMT1 FP inh: PRMT1 (human) inhibition, primary screen; Q99873; recombinant PRMT1, activity-based probe fluorescence polarization; inhibition, % at 2.79 µM; 370,000 tested, 1.3% active;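 active = inhibition above about 21% made by adding two undisclosed values, limit read from the data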
ABHD5 PLIN5 PPI: blocks binding of human ABHD5 to perilipin-5 | Q00G26+Q8WTS1 | Split G. princeps luciferase complementation, luminescence, 4 h | inhibition, % at 4 µM | 360,000 tested, 0.78% active | AID 602281;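 active = inhibition above the mean inhibition across every tested compound plus 3 SD, cut at about 22% in these data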;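 note: 0% = DMSO only wells and the 100% control is not disclosed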
Target sequence (Q00G26 whole entry, looked up): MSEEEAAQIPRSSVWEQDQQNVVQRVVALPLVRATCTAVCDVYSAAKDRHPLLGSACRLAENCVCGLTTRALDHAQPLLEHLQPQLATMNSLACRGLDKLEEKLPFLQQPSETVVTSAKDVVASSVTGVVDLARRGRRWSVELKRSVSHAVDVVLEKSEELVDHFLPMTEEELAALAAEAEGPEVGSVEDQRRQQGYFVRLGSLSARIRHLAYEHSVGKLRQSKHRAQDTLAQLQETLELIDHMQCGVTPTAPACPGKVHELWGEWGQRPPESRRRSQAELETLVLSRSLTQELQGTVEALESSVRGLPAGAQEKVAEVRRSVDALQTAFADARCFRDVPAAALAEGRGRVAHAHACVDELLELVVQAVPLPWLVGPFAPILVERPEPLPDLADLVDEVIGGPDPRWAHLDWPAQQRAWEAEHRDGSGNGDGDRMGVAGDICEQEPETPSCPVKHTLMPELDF
Target sequence (Q8WTS1 whole entry, looked up): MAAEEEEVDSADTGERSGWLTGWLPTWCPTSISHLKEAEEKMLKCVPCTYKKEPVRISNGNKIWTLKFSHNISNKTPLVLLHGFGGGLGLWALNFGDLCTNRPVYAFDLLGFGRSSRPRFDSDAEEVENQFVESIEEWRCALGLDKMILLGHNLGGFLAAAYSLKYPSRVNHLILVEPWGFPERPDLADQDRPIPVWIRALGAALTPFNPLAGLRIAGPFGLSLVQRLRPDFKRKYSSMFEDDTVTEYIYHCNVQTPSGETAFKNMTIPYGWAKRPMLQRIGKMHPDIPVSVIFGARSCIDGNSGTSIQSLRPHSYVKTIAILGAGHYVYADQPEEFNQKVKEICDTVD
UHRF1 MBD2 ctr: UHRF1 methyl-DNA binding inhibition; inhibition, % at 4.4 µM; Q96T88; UHRF1 binding to methylated oligo, TR-FRET; 370,000 tested, 0.75% active; AID 687016; in the data active = inhibition above about 21%;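 note: UHRF1 SRA domain binding a hemimethylated CpG hairpin DNA probe; 0% = median of test compound wells and 100% = reference inhibitor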
RBBP9 inhibitor: blocks human serine hydrolase RBBP9 | O75884 | recombinant RBBP9, FP-Rh probe fluorescence polarization | inhibition, % at 7.94 µM | 220,000 tested, 0.2% active | AID 1515;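 active = inhibition above the campaign mean of all tested compounds plus 3 SD, cut at about 14% in these data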;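 note: plate controls were DMSO wells with RBBP9 for no effect and wells lacking RBBP9 protein for full effect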
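Test system: recombinant human RBBP9. Quantity: 2.5 µM RBBP9 dispensing solution, before mixing. Detection: FP readout at 525/598 nm. Reagent: Serine-hydrolase probe FP-Rh, 375 nM pre-mixing. Measure: % inhibition. Control set: DMSO-treated enzyme wells and wells lacking RBBP9. Buffer or medium: Tris-NaCl-Pluronic buffer, pH 8.0. Times: preincubation 30 min plus labeling 45 min at 25 °C.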
IN multimer act: activates HIV-1 integrase multimerization in LEDGF counter-screen. shares compounds with LEDGF integ inh. TR-FRET HIV-1 integrase multimerization, biochemical. activation, % at 7.7 µM. 2,000 tested, 17% active. AID 1053131; in the data active = activation above about 8.9%
TRFRET interf: counter-screen for LEDGF/p75 integration inhibitors: TR-FRET optical interference | shares compounds with LEDGF integ inh | inhibition, % at 7.7 µM | TR-FRET optical interference counterscreen, HIV-1 IN multimerization | AID 1053135 | 2,000 tested, under 10 active;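 active = inhibition above the mean over all tested compounds plus 3 SD, which no compound reached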;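 note: 0% = integrase with antibodies and DMSO and 100% = antibodies without integrase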
IN-LEDGF confirm: confirmation of HIV-1 LEDGF/p75-dependent integration inhibitors; inhibition, % at 3.7 µM; 2,000 tested, 36% active; AID 1053136; TR-FRET LEDGF/p75-dependent HIV-1 integration, biochemical; shares compounds with LEDGF integ inh; in the data active = inhibition above about 14%
* = called active by the depositor; / = no result shown. Most compounds without a hit are left out; they make up all but 3.1% or so of the library.

SMILES	LEDGF integ inh	MBD2 DNA inh	PRMT1 FP inh	ABHD5 PLIN5 PPI	UHRF1 MBD2 ctr	RBBP9 inhibitor	IN multimer act	TRFRET interf	IN-LEDGF confirm
O=C1NC(=O)N(c2ccccc2)C(=O)/C1=C/C=C/c1ccco1	28.3*	6.9	15.2	21.6	5.7	-11.3	0.4	-1.8	18.6*
O=S(=O)(c1ccc(Cl)cc1)N1Cc2ccccc2-n2nncc2C1	2.0	-3.3	2.9	0.9	0.6	/	/	/	/
CCCC(=O)N1c2ccc(Cl)cc2C(c2ccccc2)=NCC1C(=O)NC(C)(C)C (centres undefined)	5.0	0.7	-2.6	/	1.2	/	/	/	/
Fc1cccc(-c2ccc3c(c2)CN(c2cccc(Cl)c2)Cc2cnnn2-3)c1	33.6*	6.8	2.3	10.7	6.7	/	2.5	-12.6	20.3*
O=C(NC1CCCCC1)N1Cc2cc(-c3cccc(F)c3)ccc2-n2nncc2C1	4.4	-3.2	4.5	2.6	0.2	/	/	/	/
COc1ccc(CCNCc2ccncc2)cc1	14.3*	-3.8	-1.0	-3.5	-0.8	-8.6	-2.6	9.4	1.6
O=S1(=O)N(Cc2ccc(F)cc2)CCCN1Cc1ccccc1Cl	-2.3	2.1	0.2	-2.5	0.9	/	/	/	/
CCC(CO)NC(=O)C1C=C2c3cccc4[nH]cc(c34)CC2N(C)C1 (centres undefined)	21.3*	3.7	15.0	-11.6	9.8	-3.4	0.1	-0.6	4.8
O=c1cc(C2CCNCC2)[nH][nH]1	19.3*	7.2	16.0	-17.2	13.2	-10.0	-2.5	9.1	-6.1
Clc1cc(Cl)cc(NC2=NCCS2)c1	1.6	-2.8	3.7	-2.0	2.7	-3.0	/	/	/
COc1ccc(CCNCc2ccccc2)cc1	4.1	1.6	4.6	-2.8	0.8	/	/	/	/
CC(NC(=O)OCc1ccccc1)[P+](=O)O (centres undefined)	0.0	6.0	-1.7	/	1.9	/	/	/	/
CN1CCN(/N=C/c2c(O)n(Cc3ccc(F)cc3)c(=O)[nH]c2=O)CC1	0.6	2.8	-1.1	1.0	-2.5	-10.9	/	/	/
O=c1cccc2n1CC1CC2CN(C(c2cccc(F)c2)c2sc3ncnn3c2O)C1 (centres undefined)	16.6*	-5.3	4.8	-0.2	-1.6	-5.5	-0.5	2.4	0.6
Cc1ccc(N2C(=O)NC(=O)/C(=C\c3cc(C)n(-c4cc(C(=O)O)cc(C(=O)O)c4)c3C)C2=O)cc1	35.8*	-1.0	6.6	7.7	25.7*	/	2.4	-8.5	10.9
C=C1C(=O)C(C)=C2C(=O)N3Cc4[nH]c5ccccc5c4CC3(C(=O)OC)C12 (centres undefined)	3.4	-5.5	11.0	/	-2.4	/	/	/	/
CCCCCn1c(NC(=O)c2ccco2)c(C(=O)OCC)c2nc3ccccc3nc21	/	/	/	16.3	/	-7.9	/	/	/
COc1ccc(CC2=NCCc3cc(OC)c(OC)cc32)cc1OC	26.6*	5.9	-1.4	-4.3	21.4*	/	1.2	-6.2	1.9
CCN(CC)C(=O)Cn1cc(/C=C2\C(=O)NC(=O)N(c3ccccc3F)C2=O)c2ccccc21	18.1*	1.9	-0.9	22.8*	-0.4	/	1.5	-5.6	4.7
CN1C(=O)C(C2CCCCC2)C(=O)N(C)C1=O	54.7*	1.4	0.7	0.3	0.2	/	0.9	-4.3	-1.1
Clc1cc(Cl)cc(CN2Cc3ccccc3-n3nncc3C2)c1	2.5	-0.6	-2.5	/	0.5	/	/	/	/
CCc1ccc(N2C(=O)NC(=O)/C(=C\c3cc(C)n(-c4cc(C(=O)O)cc(C(=O)O)c4)c3C)C2=O)cc1	29.4*	-1.7	2.3	-2.8	13.9	/	5.6	-20.1	21.4*
Fc1ccc(N2Cc3ccccc3-n3nncc3C2)cc1	20.6*	2.0	1.4	14.0	0.8	/	0.0	-0.2	19.2*
Cc1ccc(N2C(=O)NC(=O)/C(=C\C=C\c3ccco3)C2=O)cc1C	29.2*	4.6	17.5	15.4	12.2	-6.7	0.8	-3.7	33.6*
O=C(CN1C(=O)[C@@H](Cc2ccc(O)cc2)N=C(c2ccccc2)c2ccccc21)NC1CCCCC1	0.2	-3.4	-1.1	/	-1.0	/	/	/	/
SMILES	LEDGF integ inh	MBD2 DNA inh	PRMT1 FP inh	ABHD5 PLIN5 PPI	UHRF1 MBD2 ctr	RBBP9 inhibitor	IN multimer act	TRFRET interf	IN-LEDGF confirm
COc1cc(C2c3cc(O)c(OC)cc3CC3C(=O)OCC32)ccc1O (centres undefined)	13.9*	1.3	2.6	-4.4	0.5	/	-1.3	6.4	-4.5
COCCCn1c(N)c(C(=O)OCCOC)c2nc3ccccc3nc21	27.8*	-0.5	4.7	-20.1	5.3	-7.6	7.8	-29.4	1.1
COc1ccc(Cc2nccc3cc(OC)c(OC)cc23)cc1OC	32.6*	3.9	-2.7	1.5	18.7	-7.4	1.8	-6.3	5.7
Cc1cccc(C(C)c2cnc[nH]2)c1C (centres undefined)	-6.4	1.9	1.5	/	1.9	/	/	/	/
CCN(CC)c1ccc(N=Cc2c(O)n(-c3cc(OC)ccc3OC)c(=O)[nH]c2=O)cc1	15.9*	-0.5	16.5	-2.9	-3.3	1.2	3.2	-11.7	3.5
C[C@H](NC(=O)N1C[C@H]2C[C@@H](C1)c1cccc(=O)n1C2)C(=O)Nc1cccc(F)c1	-0.7	-1.5	-5.1	-6.1	1.5	/	/	/	/
CC1(C)C(C(=O)N2CCN(c3ccc(Cl)cc3)CC2)C1(C)C	-5.3	-2.4	-0.1	-2.4	-1.1	/	/	/	/
CCN(CC)c1ccc(N=Cc2c(O)n(Cc3ccco3)c(=O)[nH]c2=O)cc1	56.8*	2.0	20.7	-9.3	5.9	9.3	3.5	-17.4	2.2
Cc1ccc(N2C(=O)NC(=O)/C(=C\c3cc(C)n(-c4ccc(C(=O)O)cc4)c3C)C2=O)cc1	2.2	0.3	0.2	7.2	-2.5	/	/	/	/
CN(C)c1ccc(/C=C/C=C2/C(=O)NC(=O)N(c3ccccc3)C2=O)cc1	2.1	-9.7	-8.9	-1.0	-2.3	-52.0	/	/	/
COC1CC2C=C(C)C=CC=CC(=O)NC(c3ccccc3)CC=CCCC(O)CC(=O)C2=C1O (centres undefined)	22.4*	4.7	12.6	22.2*	19.0	/	4.7	-23.6	49.8*
CC(C)(C)C(=O)N1Cc2cc(-c3ccccc3)ccc2-n2nncc2C1	14.8*	-4.8	-8.7	0.5	1.2	/	-1.4	7.0	0.9
C=CCN(CC=C)C(=O)CCN1CC1C (centres undefined)	-3.4	-0.9	0.6	-6.1	0.3	/	/	/	/
